High-throughput results as filed in PubChem BioAssay.
TRPC4 agonist = TRPC4 (mouse) channel activation. Q9QUQ5. HEK293 TRPC4beta/mu-opioid, Fluo4 calcium fluorescence; stronger effect = higher value. B-score at 10 µM. 310,000 tested, 0.49% active;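 active = B-score above 5 SD of library B-scores, and initial fluorescence ratio not above library mean plus 5 SD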;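 also: positive B-score marks a calcium rise read as TRPC4 activation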
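Material: HEK293 stable line with TRPC4beta plus mu-opioid receptor; technique: Fluo4 calcium-sensitive dye fluorescence, kinetic, 1 Hz baseline; timing: Fluo4 dye loading 45 min at room temperature, 110 s recording; controls: assay buffer as low control, maximal DAMGO as high control; read-out: integrated baseline-normalised fluorescence ratio, converted to per-well B score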
TRPC6 inhibitor = mouse TRPC6 channel inhibition; HEK293-TRPC6, membrane potential dye, ACh-evoked depolarization; stronger effect = lower value; B-score at 10 µM; 310,000 tested, 1.1% active; AID 2553;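 active = B-score under library mean minus 3 SD, initial fluorescence not abnormally high, positive integrated signal ratio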;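 also: B-score derived from integrated fluorescence ratio over the kinetic read; more negative B-score means stronger inhibition of depolarization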
TRPC4 inh = blocks the mouse TRPC4 cation channel; Q9QUQ5; HEK293 TRPC4beta/mu-opioid, DAMGO-evoked Fluo4 calcium flux; stronger effect = lower value; B-score at 10 µM; 300,000 tested, 0.39% active; AID 2247;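 active = B-score over 3 SD under the library average, no early fluorescence shift, positive overall ratio signal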
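System: stable TRPC4beta/mu-opioid receptor HEK293 cells; Dosing: single-point compound dosing; Measured by: Fluo4 Ca2+ flux fluorescence; Read-out basis: per-well B score of integrated baseline-normalized Fluo4 ratio.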
TRPC6 activator = activators of mouse TRPC6 channel | Q61143 | HEK293-TRPC6 membrane potential dye fluorescence; stronger effect = higher value | B-score at 10 µM | 310,000 tested, 0.13% active;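 active = B-score of the integrated fluorescence ratio above library mean plus 3 SD, and starting fluorescence ratio within library mean plus 5 SD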;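 also: higher score means more depolarization so channel activation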
TRPC4 PAM = allosterically enhances the mouse TRPC4 cation channel; B-score at 10 µM; 310,000 tested, 0.42% active; HEK293 TRPC4beta/mu-opioid, DAMGO EC20, Fluo-4 Ca2+ flux; stronger effect = higher value; Q9QUQ5;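 active = B-score of calcium response area above 5 SD of library B-scores, with initial fluorescence ratio within 5 SD of library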;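 also: B-score of integrated fluorescence ratio over time as area under calcium response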
The depositor's hits bear a star; i = inactive. This is a sample that favours compounds with a hit; in the whole collection about 2.3% have one here.

SMILES	TRPC4 agonist	TRPC6 inhibitor	TRPC4 inh	TRPC6 activator	TRPC4 PAM
Cc1cc(OCCCCn2ccnc2)cc(C)c1Cl	141*	i	i	i	i
CCOC(=O)C1CCN(Cc2cnc(NC(=O)OC)s2)CC1	i	i	i	i	i
Cc1ccc(Oc2ccccc2/C=N/O)cc1	i	i	-7*	i	i
Cc1nc2ccccc2n1CCCOc1ccccc1	i	i	i	i	i
CCn1c(SCC(=O)NCC(=O)Nc2ccc(F)cc2)nnc1-c1ccncc1	i	i	i	i	i
Cc1ccc(-n2c(C)cc(C)c(C#N)c2=O)cc1Cl	45*	i	-6*	i	i
Cc1noc(C)c1COC(=O)[C@@H](NC(=O)c1ccccc1Cl)C(C)C	i	i	i	i	48*
CCOc1cc(N2CCOCC2)c(OCC)cc1NC(=O)CN1CCN(Cc2ccc3c(c2)OCO3)CC1	i	i	i	i	i
Cc1ccc2cc(CN(CCCN3CCOCC3)C(c3nnnn3Cc3ccco3)C(C)C)c(=O)[nH]c2c1C (stereo not drawn)	i	i	-9*	i	i
CC(C)CCNC(=O)CCc1nnc2ccc(N3CCC(C)CC3)nn12	i	i	i	i	i
Cc1nc(NCc2ccccn2)c2ccccc2n1	i	i	i	i	i
COc1ccc(C(CNC(=O)c2ccc(S(=O)(=O)Nc3ccc(F)cc3)cc2)N(C)C)cc1 (stereo not drawn)	66*	i	i	i	i
CCc1ccc(NC(=O)C2CCN(S(=O)(=O)c3cccs3)CC2)cc1	i	i	i	i	i
O=[N+]([O-])c1ccccc1CNC1CCCc2ccccc21 (stereo not drawn)	i	i	-6*	i	i
CCN1CCN(c2nc(N)c([N+](=O)[O-])c(Nc3ccc(C)c(C)c3)n2)CC1	i	i	i	i	29*
Cc1cccc2cc(CN(Cc3nnnn3C3CCCC3)C3CCCCC3)c(=O)[nH]c12	i	i	i	i	i
COc1ccc(-c2c(C)[nH]n3c(=O)c(Cc4ccccc4)c(C)nc23)cc1	i	i	-6*	i	i
CNC(=S)N1N=C(c2ccc(C)cc2)CC1c1cc(OC)ccc1OC (stereo not drawn)	i	i	i	i	17*
Cc1cccc(CCNC(=O)C2CCCN(c3cnccn3)C2)c1 (stereo not drawn)	i	i	i	i	i
OCC1(CCCc2ccccc2)CCN(Cc2cc(F)ccc2F)CC1	i	i	-7*	i	i
COC(=O)CSc1nc(-c2ccc(F)cc2)cc(C(F)(F)F)n1	i	i	i	i	i
c1ccc2c(c1)COC(CN1CCCCC1)OC2	i	i	i	i	i
Cc1ccc(NS(=O)(=O)c2ccc(C(=O)NCc3ccccn3)cc2)cc1	44*	i	i	i	i
Cc1cc(=O)[nH]c(N2CCN(C(=O)c3ccco3)CC2)n1	i	i	i	i	i
COc1ccc(/C=N/NC(=O)c2ccc(F)cc2)cc1CN1CCc2cc(OC)c(OC)cc2C1C (stereo not drawn)	i	i	-6*	i	i
CN1CCc2c(sc(NC(=O)c3ccc(S(=O)(=O)N4CCCC4)cc3)c2C(N)=O)C1	i	-6*	i	i	i
CCOC(=O)N1CCN(CCCc2ccccc2)CC1	i	i	i	i	i
